Source: paper PMC10356740 (Journal of sleep research, 2023)
Where two headings read alike, the source gives them in different places.

Legend:
[1] = assay type: in vivo; details: mouse, ip, 10 mg/kg
Outline: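 Dosing was 10 mg/kg, s.c. or i.p. by compound, with sparse sampling of plasma and brain. Total drug measured by LC-MS/MS was multiplied by fraction unbound to give free concentrations. Fraction unbound came from 5 μM compound incubated in mouse plasma or brain homogenate by rapid equilibrium dialysis. Parameters were derived by noncompartmental analysis, with terminal half-life by best fit.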

[2] = Fraction unbound by rapid equilibrium dialysis; assay type: in vitro ADME; details: mouse
[3] = system: narcoleptic male orexin/tTA; TetO-DTA mice; experiment: EEG/EMG sleep/wake and cataplexy scoring after dosing before dark onset; assay type: in vivo, mouse
Outline: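 Crossover in telemetered male DTA mice (n = 7) given 1, 3 or 10 mg/kg s.c. or i.p., or the matching vehicle, 15 min before ZT12, ≥3 d between doses. EEG/EMG were scored for 6 h as hourly and cumulative time per state and as bouts. NREM latency ran from dosing to the first 6 consecutive NREM epochs; REM latency to the first 3 REM epochs. Analysis used 1-way ANOVA or 2-way RM ANOVA (treatment × time), with Holm-Sidak vs vehicle.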

[4] = system: narcoleptic male orexin/tTA; TetO-DTA mice; experiment: EEG spectral power analysis; assay type: in vivo, mouse
Outline: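 Male orexin/tTA;TetO-DTA mice (n = 7) with subcutaneous EEG/EMG telemeters received vehicle or 1, 3 or 10 mg/kg (s.c. or i.p. by compound, 10 mL/kg) 15 min before light offset at ZT12. Design was repeated measures in balanced order, ≥3 d apart. Normalized EEG spectra were taken in 0.122 Hz bins and bands: delta 0.5–4, theta 4–9, alpha 9–12, beta 12–30, low gamma 30–60, high gamma 60–100 Hz. Each state needed ≥3 animals. Analysis was 2-way RM ANOVA with Holm-Sidak.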

[5] = system: narcoleptic male orexin/tTA; TetO-DTA mice; experiment: Gross motor activity, running wheel activity and subcutaneous temperature; assay type: in vivo, mouse
Outline: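 Gross motor activity came from the implanted subcutaneous telemeter, alongside home-cage running-wheel activity and bouts and subcutaneous temperature, analysed per ZT hour after dosing. Male DTA mice (n = 7), adapted ≥2 weeks to wheels, handling and dosing, received vehicle or 1, 3 or 10 mg/kg s.c. or i.p. 15 min before ZT12 in repeated-measures order. Analysis was 2-way RM ANOVA (treatment × time) with Holm-Sidak.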

[6] = system: Hcrt peptide-deficient and Hcrt neuron-ablated mice; details: ref Irukayama-Tomobe et al., 2017; cited from earlier work
[7] = system: Hcrt receptor-deficient mice; details: ref Irukayama-Tomobe et al., 2017; cited from earlier work
[8] = system: Hcrt-deficient, Hcrt neuron-ablated and wild-type mice; details: peripheral administration; ref Irukayama-Tomobe et al., 2017; cited from earlier work
[9] = first post-dosing hour (ZT13), 3 and 10 mg/kg i.p.

CCNC(=O)N1CCC[C@H](NS(C)(=O)=O)[C@@H]1CO[C@H]1CC[C@@H](C(C)C)CC1 [ARN-776, (2R,3S)-N-ethyl-2-{[(cis-4-isopropylcyclohexyl)oxy]methyl}−3-[(methylsulfonyl)amino]piperidine-1-carboxamide]
Cmax ([1]; brain): 13 ng/g | Tmax ([1]; brain): 10 min | half-life ([1]; brain): 38 min | AUC(0-t) ([1]; plasma): 191 ng·h/mL | Cmax ([1]; plasma): 326 ng/mL | Tmax ([1]; plasma): 10 min | half-life ([1]; plasma): 125 min | fraction unbound at 5 μM ([2]; mouse brain homogenate): 0.121 | fraction unbound at 5 μM ([2]; mouse plasma): 0.176 | Number of Wake bouts across the entire 6-h recording ([3]; 3 mg/kg (p = 0.03) and 10 mg/kg (p = 0.002) i.p.): significantly reduced the number of Wake bouts | Cataplexy bout duration ([3]; 3 mg/kg i.p., p = 0.046): modest effect | Cumulative time in Wake ([3]; 10 mg/kg i.p., post hoc p = 0.005): significant effects | Cumulative time in NREM sleep ([3]; 10 mg/kg i.p., post hoc p = 0.028): significant effects | Latency to REM sleep ([3]; 10 mg/kg i.p., vs vehicle): delayed REM sleep | NREM bout duration, post hoc test per dose ([3]; 1–10 mg/kg i.p.): did not identify any specific dose | REM bout duration, post hoc test per dose ([3]; 1–10 mg/kg i.p.): did not identify any specific dose | REM sleep rebound after early suppression ([3]; 1–10 mg/kg i.p.): rebound did not reach statistical significance | Percent time in Cataplexy across the 6-h recording ([3]; all 3 doses (1, 3, 10 mg/kg i.p.)): reduced Cataplexy across the 6-h period | Cumulative time in Cataplexy ([3]; all 3 doses i.p.): cumulative suppression of Cataplexy | Wake bout duration, treatment effect ([3]; all doses i.p., 6-h recording): significant treatment effects | REM/NREM ratio ([3]; entire 6-h recording, i.p.): unchanged | Number of NREM bouts ([3]; first hour post-dosing, only middle and high doses i.p.): reduced the number of NREM bouts | Hourly amount of NREM sleep ([3]; first hour, 1–10 mg/kg i.p.): dose-related changes | Hourly amount of REM sleep ([3]; first hour, 1–10 mg/kg i.p.): dose-related changes | Hourly amount of Wake ([3]; first hour, 1–10 mg/kg i.p.): dose-related changes | Number of Wake bouts ([3]; first hour, 1–10 mg/kg i.p.): dose-related effect | Reduction in hourly Cataplexy levels ([3]; first hour, 1–10 mg/kg i.p.): did not reach statistical significance | Wake bout duration ([3]; first post-dosing hour (ZT13), all doses i.p.): increased Wake bout duration | Compensatory NREM sleep after increased wakefulness ([3]; hours after the first post-dosing hour, i.p.): no compensatory increase in NREM sleep | Suppression of cumulative REM sleep ([3]; lower doses i.p.): limited to the first post-dosing hour | Number of REM bouts ([3]; only 10 mg/kg i.p.): reduced the number of REM bouts | Latency to NREM sleep ([3]; only 3 and 10 mg/kg i.p. (not 1 mg/kg), vs vehicle): delayed NREM | Number of Cataplexy bouts ([3]; only the two highest concentrations i.p.): effective during the first and later hours | Number of Wake bouts ([3]; second hour, only 10 mg/kg i.p.): reduced the number of Wake bouts | High gamma EEG power during Wake across the entire recording period ([4]; 10 mg/kg i.p., p = 0.04): significantly increased high gamma | Waking EEG low and high gamma power ([4]; ZT13, 3 mg/kg i.p.): significantly increased | NREM EEG alpha and high gamma power ([4]; ZT14, 10 mg/kg i.p.): significant reductions | NREM EEG high gamma power ([4]; ZT15, 10 mg/kg i.p.): reduction of high gamma continued into ZT15 | Waking EEG power in alpha, low gamma and high gamma ([4]; first post-dosing hour, 10 mg/kg i.p.): significantly increased power in all three of these bands | Number of running bouts ([5]; ZT13, 3 and 10 mg/kg i.p.): more running bouts | Gross motor activity ([5]; ZT15, highest dose i.p.): reduced gross motor activity | Gross motor activity [5, 9]: significantly increased motor activity | Running wheel activity [5, 9]: significantly increased running wheel activity | Subcutaneous temperature (Tsc) [5, 9]: significantly increased Tsc

COc1ccc(-c2cccc(C(=O)N(C)C)c2)cc1S(=O)(=O)Nc1cccc(NCCNC(=O)c2ccccc2N(C)C)c1 [YNT-185]
Sleep onset REM periods (SOREMs) [6]: reduced sleep onset REM periods (SOREMs) | Sleep onset REM periods (SOREMs) [7]: but not in Hcrt receptor-deficient mice | Wakefulness [8]: promoted wakefulness
